Results of several laboratories.
RPS6KA6: Ribosomal protein S6 kinase alpha-6 (RPS6KA6, Homo sapiens, UniProt Q9UK32)
RPS6KA6 N-terminal kinase domain: Ribosomal protein S6 kinase alpha-6, N-terminal kinase domain (RPS6KA6, Homo sapiens, UniProt Q9UK32)
RPS6KA6 C-terminal kinase domain: Ribosomal protein S6 kinase alpha-6, C-terminal kinase domain (RPS6KA6, Homo sapiens, UniProt Q9UK32)

Structure (SMILES) | target | observed | action | method | tested at | quantity | value
O=c1[nH]c2ccccc2n1C1CCN(Cc2ccc(-c3[nH]c4cc5ncnc5cc4nc3-c3ccccc3)cc2)CC1 | RPS6KA6 | cell-free assay | – | – | 0.5 µM | remaining signal | 109%
COc1cc(Nc2ncc(F)c(Nc3ccc4c(n3)NC(=O)C(C)(C)O4)n2)cc(OC)c1OC | RPS6KA6 N-terminal kinase domain | binding | – | competition with immobilised ligand | 10 µM | inhibition | 70%
Cn1cc(-c2cc(F)cc(N3CCn4c(cc5c4CCCC5)C3=O)c2CO)cc(Nc2ccc(N3CCN(C4COC4)CC3)cn2)c1=O | RPS6KA6 | enzyme activity | inhibitor | – | 0.1 µM | inhibition | 2%
N#CC1(c2ccccn2)CCN(Cc2cc(C(=O)O)c(=O)n3ccccc23)CC1 | RPS6KA6 C-terminal kinase domain | cell-free assay | – | competition with immobilised ligand | 1 µM | remaining binding | 97%
CC(C)(C)c1cc(C=C(C#N)C#N)cc(Br)c1O | RPS6KA6 | enzyme activity | inhibitor | – | 0.5 µM | remaining activity | 101%
Nc1ncc(-c2nc(N3CCOCC3)nc(N3CCOCC3)n2)c(C(F)F)n1 | RPS6KA6 C-terminal kinase domain | binding | – | competition with immobilised ligand | 10 µM | remaining binding | 94%
Cc1nn(C)cc1-c1nc2c(N3CCN(Cc4ccc(Cl)cc4)CC3)c(Cl)cnc2[nH]1 | RPS6KA6 N-terminal kinase domain | binding | – | competition with immobilised ligand | 1 µM | remaining binding | 66%
Cn1cncc1[C@](O)(COc1ccc(C#N)cc1-c1ccc(OC(F)(F)F)cc1)c1ccc(C#N)cc1 | RPS6KA6 N-terminal kinase domain | cell-free assay | – | competition with immobilised ligand | 1 µM | remaining binding | 91%
Cn1cc(-c2cccc(N3CCc4c(sc5c4CC(C)(C)C5)C3=O)c2CO)cc(Nc2ccncn2)c1=O | RPS6KA6 | enzyme activity | inhibitor | – | 1 µM | inhibition | 9%
